This is an account of results in paper PMC4517987 (Bioorganic & medicinal chemistry, 2015).

The subject of assay [1] is Plasmodium yoelii. The note with it: murine model of Plasmodium yoelii; ref unpublished observations; cited from earlier work.
Assay [2] concerns late (>90% stage IV/V) gametocytes of P. falciparum (NF54-Mal8p1.16-GFP-Luc). The experiment in a line: Gametocytocidal luciferase reporter assay, late gametocytes. The note with it: 5 µM, 48 h, inhibition of luciferase readout. Type of assay: cell-based, Plasmodium falciparum. Put shortly:
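Gametocytes induced from synchronized asexual cultures in the NF54-Mal8p1.16-GFP-Luc line: glucose-free medium under hypoxia, with daily changes, and 50 mM N-acetyl glucosamine on days 1–4 to remove asexual forms. Assays set up on day 10 in triplicate at 2% gametocytemia and 2% hematocrit, 48 h, 37 °C, hypoxic. Luciferin added to lysates at room temperature and luminescence read with 10 s integration; % inhibition derived.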

Assay [3] relates to HepG2 cells. The experiment in a line: Cytotoxicity against HepG2 cells, lactate dehydrogenase. Type of assay: cell-based, human. The note with it: GI50 mammalian cell (HepG2)/IC50 P. falciparum (3D7).
For assay [4], the system named is β-hematin formation. The experiment in a line: NP-40 mediated β-hematin formation assay. The class given is biochemical.
For assay [5], the system named is intraerythrocytic P. falciparum parasites. Put plainly: Flow cytometric analysis of nuclear content and parasitemia. The note with it: 1 × IC90, continuous treatment for 96 h. The class given is cell-based, Plasmodium falciparum. Put shortly: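 Intraerythrocytic parasites (2% parasitemia, 2% hematocrit) treated in duplicate, with untreated (DMSO) controls. Samples taken at 24, 48, 72 and 96 h. Nuclear content (1 N rings/early trophozoites, 2 N trophozoites, >2 N schizonts) and parasitemia measured from SYBR Green I fluorescence by flow cytometry in the FITC channel (488 nm excitation; 502 nm long-pass and 530 nm band-pass emission).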
A general note: A flow cytometer gives signals particle by particle.

Assay [6] deals with HepG2 cells. The note with it: HepG2 vs P. falciparum; cited from earlier work.
Assay [7] concerns intraerythrocytic P. falciparum 3D7. To be noted: cited from earlier work.

Where a name gives a salt, the structure may show the parent alone.

As to `C(CCCNCCCNCC1CCCCCC1)CCCNCCCNCC1CCCCCC1` [Compound 5], in assay [1], the “Reduction of parasitemia and extension of life span” value is “as effective as pyrimethamine at reducing parasitemia and extending life span”. On to `S=C(NCCCNCCCCCNCCCNC(=S)NC(c1ccccc1)c1ccccc1)NC(c1ccccc1)c1ccccc1` [Compound 9, 1,13-Bis-{3-[1-(1’,1’-diphenylmethyl)thiourea]}-4,10-diazatridecane dihydrochloride], for which the “Gametocytocidal activity, late-stage gametocytes” value in assay [2] was “fully inhibitory”. As for `S=C(NCCCNCCCCCNCCCNC(=S)NCC(c1ccccc1)c1ccccc1)NCC(c1ccccc1)c1ccccc1` [Compound 10, 1,13-Bis-{3-[1-(2′,2′-diphenylethyl)thiourea]}-4,10-diazatridecane dihydrochloride], the “Selectivity index (SI)” value in assay [3] is listed as greater than 1000. As to `S=C(NCCCNCCCCCNCCCNC(=S)NCCC(c1ccccc1)c1ccccc1)NCCC(c1ccccc1)c1ccccc1` [Compound 11, 1,13-Bis-{3-[1-(3′,3′-diphenylpropyl)thiourea]}-4,10-diazatridecane dihydrochloride], in assay [2], the “Gametocytocidal activity, late-stage gametocytes” value is on record as “fully inhibitory”. Regarding `O=C(NCCCNCCCCCNCCCNC(=O)NCc1ccccc1)NCc1ccccc1` [Compound 13, 1,13-Bis-{3-[1-(benzyl)urea]}-4,10-diazatridecane dihydrochloride], the “β-hematin formation inhibition, concentration without activity” value in assay [4] (no activity even at 1 mM) is given as greater than 1 mM. In the case of `O=C(NCCCNCCCCCNCCCNC(=O)NCC(c1ccccc1)c1ccccc1)NCC(c1ccccc1)c1ccccc1` [Compound 15, 1,13-Bis-{3-[1-(2′,2′-diphenylethyl)urea]}-4,10-diazat-ridecane dihydrochloride], in assay [5], the “Time to complete cessation of parasite proliferation” value is reported as no more than 24 h. A word on the IC50: it is the concentration that inhibits the measured activity by half. Consider `O=C(NCCCNCCCCCNCCCNC(=O)NCCC(c1ccccc1)c1ccccc1)NCCC(c1ccccc1)c1ccccc1` [Compound 16, 1,13-Bis-{3-[1-(3′,3′-diphenylpropyl)urea]}-4,10-diazatridecane dihydrochloride], for which the “Time to complete cessation of parasite proliferation” value in assay [5] is reported as no more than 24 h. The IC50 in assay [4] (read-out: β-hematin formation inhibition IC50, NP-40 mediated, n = 3) was greater than 400 µM. For the molecule `S=C(NCCCNCCCCCCNCCCNC(=S)NCc1ccccc1)NCc1ccccc1` [Compound 28], the “Selectivity (SI) compared to HepG2 cells (previously reported analogues)” value in assay [6] is on record as greater than 1000.

On to `O=C(NCCCNCCCCCCCNCCCNC(=O)NC(c1ccccc1)c1ccccc1)NC(c1ccccc1)c1ccccc1` [Compound 29], for which the “Selectivity (SI) compared to HepG2 cells (previously reported analogues)” value in assay [6] is greater than 1000. For `CCCNC(=O)NCCCNCCCCCCNCCCNC(=O)NCCC` [Compound 53], the “P. falciparum IC50 (previously reported analogues)” value in assay [7] is “inactive”.

On to `CCNC(=O)NCCCNCCCCCCNCCCNC(=O)NCC` [Compound 54], for which, in assay [7], the “P. falciparum IC50 (previously reported analogues)” value was “inactive”.
